In brackets after ≈: the same amount, converted by molar mass.
How the values were obtained:
Influenza B virus [1] = experiment: Antiviral activity against Influenza B virus jifang/13/97 infected in MDCK cells assessed as inhibition of plaque formation after 3 to 4 days by crystal violet staining-based assay; type: functional, organism-based; conditions: jifang/13/97, MDCK
Procedure, shortened: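 Plaque reduction: MDCK monolayers in 12-well plates were PBS-washed and infected with influenza B in trypsin-free maintenance medium for 2 h at 37 °C, 5% CO2. Inoculum was removed and the cells washed three times. A 1.5% agarose/MEM overlay with trypsin (2 μg/ml) and drug was added. After 3-4 days, crystal violet (0.5%) plaque counts against no-drug wells gave IC50 by Reed & Muench. Ribavirin was the control.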

[2] = Selectivity index, ratio of TC50 for MDCK cells to IC50 for Influenza B virus jifang/13/97; type: toxicity, cell-based; conditions: dog, read-out: Selectivity Index
Procedure, shortened: (§1)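 Selectivity index = TC50 (MDCK, 48 h visual cytotoxicity) / IC50 from the 40 h CPE-inhibition assay for the given strain.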

Influenza B virus [3] = experiment: Antiviral activity against Influenza B virus jifang/13/97 infected in MDCK cells assessed as inhibition of virus-induced cytopathicity after 40 hrs; type: functional, organism-based; conditions: jifang/13/97, MDCK
Procedure, shortened: (§2)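 CPE reduction in MDCK cells: cells grown 24 h at 37 °C, 5% CO2, then infected and held 2 h at 37 °C before the inoculum was removed. Threefold serial drug dilutions (8 levels from 20 mg/mL DMSO stocks) were added and incubated 40 h at 37 °C. CPE inhibition was scored against cell and virus controls to give IC50. Ribavirin and oseltamivir were the controls.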

[4] = Selectivity index, ratio of TC50 for MDCK cells to IC50 for Influenza A virus A/hanfang/359/95(H3N2); type: toxicity, cell-based; conditions: dog, read-out: Selectivity Index; procedure, shortened: as §1
Influenza A virus [5] = experiment: Antiviral activity against Influenza A virus A/hanfang/359/95(H3N2) infected in MDCK cells assessed as inhibition of virus-induced cytopathicity after 40 hrs; type: functional, organism-based; procedure, shortened: as §2
[6] = Selectivity index, ratio of TC50 for MDCK cells to IC50 for Influenza A virus (A/Tianjinjinnan/15/2009/H1N1); type: toxicity, cell-based; conditions: dog, read-out: Selectivity Index; procedure, shortened: as §1
[7] = Selectivity index, ratio of TC50 for MDCK cells to IC50 for Influenza A virus (A/FM/1/1947(H1N1)); type: toxicity, cell-based; conditions: dog, read-out: Selectivity Index; procedure, shortened: as §1
Influenza A virus [8] = experiment: Antiviral activity against Influenza A virus (A/FM/1/1947(H1N1)) infected in MDCK cells assessed as inhibition of virus-induced cytopathicity after 40 hrs; type: functional, organism-based; conditions: A/Fort Monmouth/1/1947(H1N1); procedure, shortened: as §2

SMILES: NC(=O)c1ncn([C@@H]2O[C@H](CO)[C@@H](O)[C@H]2O)n1 [RIBAVIRIN]
- IC50 (Influenza B virus [1]): 3.27 µg/mL (≈ 13.4 µM)
- selectivity ratio [2]: 206
- IC50 (Influenza B virus [3]): 7.84 µg/mL (≈ 32.1 µM)
- selectivity ratio [4]: 213
- IC50 (Influenza A virus [5]): 5.59 µg/mL (≈ 22.9 µM)
- selectivity ratio [6]: 185
- selectivity ratio [7]: 820
- IC50 (Influenza A virus [8]): 1.92 µg/mL (≈ 7.86 µM)

Source: ChEMBL document CHEMBL3124823, “1,2,3-Triazole-containing derivatives of rupestonic acid: click-chemical synthesis and antiviral activities against influenza viruses” (Eur J Med Chem, 2014)
